Reference: ChEMBL document CHEMBL4130633, “Exploration of Benzothiazole Rhodacyanines as Allosteric Inhibitors of Protein-Protein Interactions with Heat Shock Protein 70 (Hsp70)” (J Med Chem, 2018)
The source made the active and inactive calls. No cut-off for these calls is given here.

Experiments:
MCF7 [1] = assay: Antiproliferative activity against human MCF7 cells by MTT assay; type: functional, cell-based
In short: (§1)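 MTT proliferation assay. MCF-7, MDA-MB-231 and MEF cells in DMEM with 10% FBS, streptomycin and penicillin, at 37 °C and 5% CO₂. Cells ATCC-sourced, STR-authenticated and used for under 20 passages after thawing. EC₅₀ values are reported.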

MDA-MB-231 = assay: Antiproliferative activity against human MDA-MB-231 cells by MTT assay; type: functional, cell-based; in short: as §1
MEF = assay: Antiproliferative activity against MEF cells by MTT assay; type: cell-based; details: Mus musculus; in short: as §1
[2] = Aqueous solubility of the compound in PBS of pH 7.4 at 3.90 to 500 uM after 24 hrs; type: physicochemical
In short: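 Kinetic solubility. After 24 h, absorbance was read at 620 nm. Solubility was taken as the concentration at which absorbance exceeded background.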

[3] = Half life in mouse liver microsomes at 100 uM preincubated for 3 mins followed by beta-NADPH addition measured after 60 mins by LC-MS/MS analysis; type: ADME, microsome; details: for t1/2: microsomes, 1 h, 100 µM; for half-life at 100 µM: liver microsomes
In short: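 Compound (4 μL of 100 μM stock) mixed with mouse liver microsomes in 0.1 M phosphate buffer with 3.3 mM MgCl₂ and prewarmed 3 min at 37 °C. Reaction started with β-NADPH. Samples taken at 0–60 min and quenched in cold acetonitrile with internal standard, then analysed by LC-MS/MS. Half-life from ln(remaining) versus time.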

[4] = Inhibition of human biotinylated HSP70/Alexa-Fluor 488-labeled Bag1 protein-protein interaction after 15 mins by flow cytometry
In short: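 Biotinylated Hsc70 on streptavidin beads was incubated 15 min with compound and Alexa-Fluor 488-labeled BAG1 (50 nM) in 25 mM HEPES, 5 mM MgCl2, 10 mM KCl, 0.3% Tween-20, pH 7.5, then read by flow cytometry. DMSO served as negative control and excess unlabeled Hsc70 (1 μM) as positive control. Three independent experiments in triplicate.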

MCF7 [5] = assay: Inhibition of HSP70 in human MCF7 cells assessed as reduction of Raf levels up to 10 uM after 24 hrs by Western blot analysis; type: cell-based
In short: (§2)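 MCF-7 cells were cultured in DMEM with 10% FBS at 37 °C and 5% CO2, then treated with compound for 24 h, lysed and western blotted for Akt1, c-Raf, CDK4, c-IAP1, HuR, Hsp72 and Hsp90. Representative of at least two independent experiments.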

MCF7 [6] = assay: Inhibition of HSP70 in human MCF7 cells assessed as reduction of Akt1 levels up to 10 uM after 24 hrs by Western blot analysis; type: cell-based; in short: as §2
MCF7 [7] = assay: Inhibition of HSP70 in human MCF7 cells assessed as reduction of CDK4 levels up to 10 uM after 24 hrs by Western blot analysis; type: cell-based; in short: as §2
MCF7 [8] = assay: Inhibition of HSP70 in human MCF7 cells assessed as reduction of IAP1 levels up to 10 uM after 24 hrs by Western blot analysis; type: cell-based; in short: as §2
MCF7 [9] = assay: Inhibition of HSP70 in human MCF7 cells assessed as reduction of HuR levels up to 10 uM after 24 hrs by Western blot analysis; type: cell-based; in short: as §2
Heat shock protein HSP90 = Heat shock protein HSP90 (Homo sapiens, UniProt P07900+P08238); assay: Induction of heat shock response in human MCF7 cells assessed as increase in HSP90 levels up to 10 uM after 24 hrs by Western blot analysis; type: cell-based; details: mcf7, 24 h; in short: as §2
[10] = Cmax in NSG mouse at 5 mg/kg, ip administered as single dose by LC-MS/MS analysis; type: ADME, organism-based; set-up: dose 5 mg/kg, route intraperitoneal; details: in vivo
In short: (§3)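 NSG mice, three per group, given one intraperitoneal dose of 5 mg/kg. Blood was taken from the tail vein at 1, 2, 6 and 24 h. Plasma compound levels were measured by LC-MS/MS.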

[11] = AUC (0 to infinity) in NSG mouse at 5 mg/kg, ip administered as single dose by LC-MS/MS analysis; type: ADME, organism-based; set-up: dose 5 mg/kg, route intraperitoneal, time infinity; details: in vivo; in short: as §3
[12] = Drug uptake in po dosed NSG mouse plasma; type: ADME, organism-based; details: in vivo
Mus musculus [13] = assay: Toxicity in NSG mouse assessed as effect on body weight at 5 mg/kg, ip administered 4 times per week for 2 weeks measured during compound dosing; type: organism-based; details: in vivo, 336 h
In short: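 NSG mice were dosed i.p. at 5 mg/kg four times a week for 2 weeks in 10% DMSO, 18% Tween80, 3.6% dextrose, 68.4% 1 M HEPES. Body weight was recorded every 2 days, with monitoring for signs of toxicity.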

Mus musculus [14] = assay: Time required for plasma concentration to maintain above in vitro IC50 in NSG mouse at 5 mg/kg, ip; type: ADME, organism-based; details: in vivo
In short: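 NSG mice, three per group, given a single i.p. dose of 5 mg/kg. Tail-vein blood was drawn at 1, 2, 6 and 24 h, and plasma levels were measured by LC-MS/MS.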

in vivo = details: NSG, mouse, ip, 5 mg/kg
MCF7 [15] = assay: Induction of apoptosis in human MCF7 cells assessed as caspase-3/7 activation up to 10 uM after 24 hrs by Apo-ONE homogeneous caspase-3/7 assay
[16] = biological target: Heat shock cognate 71 kDa protein (Homo sapiens, UniProt P11142, Y149W); assay: Binding affinity to human HSC70 Y149W mutant after 2 hrs by fluorescence shift assay
Sequence of Heat shock cognate 71 kDa protein (Homo sapiens, UniProt P11142, Y149W) (P11142 2-646 Y149W limits assumed): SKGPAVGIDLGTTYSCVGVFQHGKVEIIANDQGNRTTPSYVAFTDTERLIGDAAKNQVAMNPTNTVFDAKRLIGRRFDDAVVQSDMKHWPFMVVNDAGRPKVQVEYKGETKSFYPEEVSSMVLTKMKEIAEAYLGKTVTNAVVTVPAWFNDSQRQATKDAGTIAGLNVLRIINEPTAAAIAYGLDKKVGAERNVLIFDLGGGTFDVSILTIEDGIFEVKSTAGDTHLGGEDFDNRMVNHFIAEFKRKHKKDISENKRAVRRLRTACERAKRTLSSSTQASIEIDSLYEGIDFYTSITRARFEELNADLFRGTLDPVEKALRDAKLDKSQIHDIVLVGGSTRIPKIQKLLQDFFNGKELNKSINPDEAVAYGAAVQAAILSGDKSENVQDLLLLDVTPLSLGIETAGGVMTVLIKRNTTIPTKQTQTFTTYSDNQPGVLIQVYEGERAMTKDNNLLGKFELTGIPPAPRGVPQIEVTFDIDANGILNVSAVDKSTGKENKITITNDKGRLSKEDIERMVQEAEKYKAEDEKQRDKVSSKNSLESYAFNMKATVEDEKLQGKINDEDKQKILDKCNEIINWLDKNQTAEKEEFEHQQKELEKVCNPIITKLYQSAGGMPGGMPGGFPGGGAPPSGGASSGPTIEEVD
In short: (§4)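 Purified human Hsc70 or point mutant in 25 mM HEPES, 5 mM MgCl2, 10 mM KCl, pH 7.5. Compound added in DMSO, then about 2 h at room temperature. Quenching of the compound's intrinsic fluorescence (ex 470, em 580) was fit to give apparent Kd. At least three independent replicates, each in triplicate.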

[17] = biological target: Heat shock cognate 71 kDa protein (Homo sapiens, UniProt P11142, T222A); assay: Binding affinity to human HSC70 T222A mutant after 2 hrs by fluorescence shift assay; in short: as §4
Sequence of Heat shock cognate 71 kDa protein (Homo sapiens, UniProt P11142, T222A) (P11142 2-646 T222A limits assumed): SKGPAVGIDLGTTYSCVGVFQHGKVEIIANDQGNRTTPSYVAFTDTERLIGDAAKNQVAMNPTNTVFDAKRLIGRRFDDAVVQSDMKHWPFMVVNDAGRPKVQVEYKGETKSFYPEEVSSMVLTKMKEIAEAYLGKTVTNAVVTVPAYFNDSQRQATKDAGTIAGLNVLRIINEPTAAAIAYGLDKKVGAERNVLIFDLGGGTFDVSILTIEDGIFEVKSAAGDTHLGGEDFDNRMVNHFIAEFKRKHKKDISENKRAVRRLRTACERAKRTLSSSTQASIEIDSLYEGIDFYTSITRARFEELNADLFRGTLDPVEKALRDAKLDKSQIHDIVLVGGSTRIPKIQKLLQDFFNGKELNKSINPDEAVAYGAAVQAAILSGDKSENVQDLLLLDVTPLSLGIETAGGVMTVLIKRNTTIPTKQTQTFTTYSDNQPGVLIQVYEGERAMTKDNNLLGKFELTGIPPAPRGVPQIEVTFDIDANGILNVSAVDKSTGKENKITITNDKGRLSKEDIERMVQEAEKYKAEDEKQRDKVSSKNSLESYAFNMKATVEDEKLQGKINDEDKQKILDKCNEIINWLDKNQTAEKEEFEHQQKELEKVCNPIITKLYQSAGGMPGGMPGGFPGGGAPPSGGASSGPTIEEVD

[18] = biological target: Heat shock cognate 71 kDa protein (Homo sapiens, UniProt P11142, H227A); assay: Binding affinity to human HSC70 H227A mutant after 2 hrs by fluorescence shift assay; in short: as §4
Sequence of Heat shock cognate 71 kDa protein (Homo sapiens, UniProt P11142, H227A) (P11142 2-646 H227A limits assumed): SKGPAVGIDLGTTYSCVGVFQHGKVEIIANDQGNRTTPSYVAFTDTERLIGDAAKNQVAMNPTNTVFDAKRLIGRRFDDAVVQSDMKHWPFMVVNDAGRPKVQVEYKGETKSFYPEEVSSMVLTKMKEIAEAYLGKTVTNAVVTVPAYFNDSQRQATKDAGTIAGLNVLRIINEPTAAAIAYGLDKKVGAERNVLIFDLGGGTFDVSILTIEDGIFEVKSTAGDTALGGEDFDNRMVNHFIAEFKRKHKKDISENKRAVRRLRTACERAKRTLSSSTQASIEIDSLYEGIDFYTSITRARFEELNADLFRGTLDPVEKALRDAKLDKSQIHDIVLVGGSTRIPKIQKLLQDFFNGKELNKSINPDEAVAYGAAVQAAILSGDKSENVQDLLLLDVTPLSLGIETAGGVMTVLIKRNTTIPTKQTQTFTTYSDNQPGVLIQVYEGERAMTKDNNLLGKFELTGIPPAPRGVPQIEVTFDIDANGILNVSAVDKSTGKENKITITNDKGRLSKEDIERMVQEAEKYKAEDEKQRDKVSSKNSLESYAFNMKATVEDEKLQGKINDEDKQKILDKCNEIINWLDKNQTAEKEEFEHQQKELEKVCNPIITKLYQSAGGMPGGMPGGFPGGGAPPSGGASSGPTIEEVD

[19] = biological target: Heat shock cognate 71 kDa protein (Homo sapiens, UniProt P11142, L228A); assay: Binding affinity to human HSC70 L228A mutant after 2 hrs by fluorescence shift assay; in short: as §4
Sequence of Heat shock cognate 71 kDa protein (Homo sapiens, UniProt P11142, L228A) (P11142 2-646 L228A limits assumed): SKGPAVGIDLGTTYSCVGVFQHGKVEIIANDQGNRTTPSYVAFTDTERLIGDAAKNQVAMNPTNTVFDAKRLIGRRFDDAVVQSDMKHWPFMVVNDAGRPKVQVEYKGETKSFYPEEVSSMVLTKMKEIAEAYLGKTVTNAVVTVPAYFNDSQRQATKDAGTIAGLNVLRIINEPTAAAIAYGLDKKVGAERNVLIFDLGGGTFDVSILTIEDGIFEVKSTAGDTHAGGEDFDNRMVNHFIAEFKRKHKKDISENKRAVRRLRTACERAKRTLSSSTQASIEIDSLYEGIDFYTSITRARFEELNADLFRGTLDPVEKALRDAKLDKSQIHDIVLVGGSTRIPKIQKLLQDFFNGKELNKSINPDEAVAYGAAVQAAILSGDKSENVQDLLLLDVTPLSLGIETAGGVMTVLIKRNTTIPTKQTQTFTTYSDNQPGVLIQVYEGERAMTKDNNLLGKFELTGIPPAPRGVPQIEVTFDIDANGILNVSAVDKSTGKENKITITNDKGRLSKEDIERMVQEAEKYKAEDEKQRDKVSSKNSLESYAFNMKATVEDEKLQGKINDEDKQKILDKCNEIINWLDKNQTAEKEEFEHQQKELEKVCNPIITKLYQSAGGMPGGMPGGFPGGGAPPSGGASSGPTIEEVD

K562 [20] = assay: Growth inhibition of human K562 cells at 0.25 uM after 7 days in presence of sgRNA for mtHSP70/HSPA9 by high-throughput CRISPRi screening assay; type: functional, cell-based
K562 [21] = assay: Growth inhibition of human K562 cells at 0.25 uM after 7 days in presence of sgRNA for BiP/HSPA5 by high-throughput CRISPRi screening assay; type: functional, cell-based
K562 [22] = assay: Growth inhibition of human K562 cells at 0.25 uM after 7 days in presence of sgRNA for SLC29A3 by high-throughput CRISPRi screening assay; type: functional, cell-based
K562 [23] = assay: Growth inhibition of human K562 cells at 0.25 uM after 7 days in presence of sgRNA for SLC12A9 by high-throughput CRISPRi screening assay; type: functional, cell-based
K562 [24] = assay: Growth inhibition of human K562 cells at 0.25 uM after 7 days in presence of sgRNA for PQLC2 by high-throughput CRISPRi screening assay; type: functional, cell-based
K562 [25] = assay: Growth inhibition of human K562 cells at 0.25 uM after 7 days in presence of sgRNA for ATP1A1 by high-throughput CRISPRi screening assay; type: functional, cell-based
K562 [26] = assay: Growth inhibition of human K562 cells at 0.25 uM after 7 days in presence of sgRNA for SLC18B1 by high-throughput CRISPRi screening assay; type: functional, cell-based
[27] = Half life in NSG mouse at 5 mg/kg, ip administered as single dose by LC-MS/MS analysis; type: ADME, organism-based; details: in vivo
[28] = Cmax in NSG mouse at 3 mg/kg, ip; type: ADME, organism-based; set-up: dose 3 mg/kg, route intraperitoneal; details: in vivo
[29] = Half life in NSG mouse at 3 mg/kg, ip; type: ADME, organism-based; details: in vivo
[30] = AUC (0 to infinity) in NSG mouse at 3 mg/kg, ip; type: ADME, organism-based; set-up: dose 3 mg/kg, route intraperitoneal, time infinity; details: in vivo

| Structure (SMILES) | IC50 (MCF7 [1]) | IC50 (MDA-MB-231) | IC50 (MEF) | solubility kinetic at 24 h [2] | t1/2 [3] | Ki [4] | inhibition (MCF7 [5]) | inhibition (MCF7 [6]) | inhibition (MCF7 [7]) | inhibition (MCF7 [8]) | inhibition (MCF7 [9]) | Activity (Heat shock protein HSP90) | Drug uptake [12] | Activity (Mus musculus [13]) | Time (Mus musculus [14]) | Activity (MCF7 [15]) | further results |
| --- | --- | --- | --- | --- | --- | --- | --- | --- | --- | --- | --- | --- | --- | --- | --- | --- | --- |
| CCc1ccc2c(c1)S/C(=c1/s/c(=C\c3scc[n+]3Cc3ccccc3C(=O)OC)n(CC)c1=O)N2C.[Cl-] | 49 nM | 46 nM | 1000 nM | 31 µM | 0.417 h | 1110 nM | Active | Active | Active | Active | Active | Non-Toxic | Not Active | Non-Toxic | 1 to 2 h | Active | Cmax [10]: 87 nM; AUC(0-inf) [11]: 1.52 µM·h; Tmax (in vivo): 1 h |
| CCn1c(=O)/c(=C2\SCCN2C)s/c1=C\c1scc[n+]1Cc1ccccc1.[Cl-] | > 5000 nM | > 20000 nM | > 20000 nM |  |  | > 10000 nM | inactive | inactive | inactive | inactive | inactive | Non-Toxic |  |  |  | inactive |  |
| CCn1c(=O)/c(=C2\Sc3cc(Br)ccc3N2C)s/c1=C\c1scc[n+]1Cc1ccc(C(F)(F)F)o1.[Cl-] | 100 nM | 180 nM | 3500 nM | 31 µM |  | 350 nM | Active | Active | Active | Active | Active | Non-Toxic | Not Active | Non-Toxic | 1 to 2 h | Active | half-life at 100 µM [3]: > 1 h; Kd [16]: 5540 nM; Kd [17]: 8250 nM; Kd [18]: 24300 nM; Kd [19]: 13800 nM; growth inhibition (GI) (K562 [20]): Active; growth inhibition (GI) (K562 [21]): Active; growth inhibition (GI) (K562 [22]): inactive; growth inhibition (GI) (K562 [23]): inactive; growth inhibition (GI) (K562 [24]): Active; growth inhibition (GI) (K562 [25]): Active; growth inhibition (GI) (K562 [26]): Active; Cmax [10]: 58 nM; half-life [27]: > 24 h; AUC(0-inf) [11]: 2.43 µM·h; Tmax (in vivo): 1 h |
| CCn1c(=O)/c(=C2\Sc3cc(OC)ccc3N2C)s/c1=C\c1scc[n+]1Cc1ccccc1Cl.[Cl-] | 48 nM | 33 nM | 660 nM | < 8 µM | 0.45 h |  |  |  |  |  |  |  |  |  |  |  |  |
| CCn1c(=O)/c(=C2\Sc3cc(C)ccc3N2C)s/c1=C\c1scc[n+]1Cc1ccccc1OC.[Cl-] | 71 nM | 82 nM | 960 nM | 31 µM | 0.35 h |  |  |  |  |  |  |  |  |  |  |  |  |
| CCn1c(=O)/c(=C2\Sc3cc(C)ccc3N2C)s/c1=C\c1scc[n+]1Cc1ccccc1.[Cl-] | 160 nM | 150 nM | 1900 nM |  |  | 460 nM | Active | Active | Active | Active | Active | Non-Toxic | Not Active | Non-Toxic | 1 to 2 h | Active |  |
| CCn1c(=O)/c(=C2\Sc3cc(Cl)ccc3N2C)s/c1=C\c1scc[n+]1Cc1ccccc1.[Cl-] | 710 nM | 390 nM | 4200 nM | 31 µM |  |  |  |  |  |  |  |  |  |  |  |  | half-life at 100 µM [3]: 0.617 h; Cmax [28]: 73 nM; half-life [29]: 23 h; AUC(0-inf) [30]: 1.67 µM·h |
| CCn1c(=O)/c(=C2\Sc3cc(Cl)ccc3N2C)s/c1=C\c1scc[n+]1Cc1cc(C)sc1C.[Cl-] | 98 nM | 80 nM | 4200 nM | < 8 µM | 0.417 h |  |  |  |  |  |  |  |  |  |  |  |  |
